Results taken from publication PMC2114617 (The Journal of Cell Biology, 1986).

Legend:
B16-F10 melanoma cells [1] = assay: Inhibition of B16-F10 melanoma cell spreading on CS5; format: cell-based, murine; details: CS5 substrate; data not shown
B16-F10 melanoma cells [2] = assay: Inhibition of B16-F10 melanoma cell spreading on fibronectin; format: cell-based, murine; details: data not shown
Summary of the method: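 Wells coated 60 min at room temperature with human plasma fibronectin (4 μg/ml) in PBS+, then blocked 30 min with heat-denatured BSA. Test peptide in PBS+ was added, with or without 5 μg/ml mAb333. Cells were fixed and %-spread scored by phase contrast (300 cells/well).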

BHK fibroblasts = assay: Spreading of BHK fibroblasts on fibronectin or its tryptic fragments; format: cell-based, hamster; details: substrate-coated protein
Summary of the method: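 Wells were coated 60 min at room temperature with human plasma fibronectin or its purified tryptic fragments (90-98% pure), with coating levels expressed in nM. Wells were blocked with heat-denatured BSA.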

Substance	Inhibition of B16-F10 spreading on fibronectin at concentrations up to 1 mg/ml (B16-F10 melanoma cells [2])	further results
GRGD	–	Inhibition of B16-F10 spreading on CS5 (B16-F10 melanoma cells [1]): highly inhibitory
Gly-His-Lys [GHK]	completely inactive	–
insulin A chain: Insulin A chain from Sigma Chemical Co., peptide unrelated to RGDS	completely inactive	–
Arg- Asp [RD]	completely inactive	–
Thr-Lys-Pro- Arg [TKPR]	completely inactive	–
fibronectin	–	Spreading of BHK cells on fibronectin and fragments (BHK fibroblasts): spread equally well
heparin	no detectable effect	–
Arg-Gly-Pro-Phe-Pro-lle [RGPFPI]	completely inactive	–
SDGR	–	Inhibition of B16-F10 spreading on CS5 (B16-F10 melanoma cells [1]): more active than GRGDS
